What was measured:
[1] = molecular target: T1, Glucocorticoid receptor (Homo sapiens, UniProt P04150); experiment: Displacement of [3H]dexamethasone from human Glucocorticoid receptor (GR); Value ranges from 6-7 nM
T1 sequence (P04150 whole entry): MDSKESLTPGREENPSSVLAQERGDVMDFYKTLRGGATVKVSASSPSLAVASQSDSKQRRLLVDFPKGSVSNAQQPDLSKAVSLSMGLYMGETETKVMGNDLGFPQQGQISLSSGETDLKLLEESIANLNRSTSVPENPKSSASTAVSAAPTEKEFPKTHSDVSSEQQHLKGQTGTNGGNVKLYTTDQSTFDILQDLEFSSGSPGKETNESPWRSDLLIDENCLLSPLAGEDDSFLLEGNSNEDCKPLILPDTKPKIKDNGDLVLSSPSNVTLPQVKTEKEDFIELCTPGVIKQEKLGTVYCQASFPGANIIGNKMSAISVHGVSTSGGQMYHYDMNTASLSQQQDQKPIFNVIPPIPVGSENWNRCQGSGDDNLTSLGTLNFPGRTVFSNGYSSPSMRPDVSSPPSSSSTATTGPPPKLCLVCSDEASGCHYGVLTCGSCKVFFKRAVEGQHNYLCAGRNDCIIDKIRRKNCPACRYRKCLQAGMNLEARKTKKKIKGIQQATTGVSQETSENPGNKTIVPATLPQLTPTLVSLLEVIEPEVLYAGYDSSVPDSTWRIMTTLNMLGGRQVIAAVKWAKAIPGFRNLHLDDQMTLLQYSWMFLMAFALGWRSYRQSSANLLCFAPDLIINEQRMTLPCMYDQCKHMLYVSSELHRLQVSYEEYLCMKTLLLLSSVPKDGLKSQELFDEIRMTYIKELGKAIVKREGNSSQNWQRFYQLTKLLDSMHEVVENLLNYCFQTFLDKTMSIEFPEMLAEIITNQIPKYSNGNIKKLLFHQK
Procedure, shortened: (§1)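 Binding to human GR; IC50 reported as the geometric mean of two experiments (three for some values), each run in duplicate, with the range of the experiments given.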

[2] = molecular target: T2, Progesterone receptor (Homo sapiens, UniProt P06401); experiment: Displacement of [3H]progesterone from human Progesterone receptor
T2 sequence (P06401 whole entry): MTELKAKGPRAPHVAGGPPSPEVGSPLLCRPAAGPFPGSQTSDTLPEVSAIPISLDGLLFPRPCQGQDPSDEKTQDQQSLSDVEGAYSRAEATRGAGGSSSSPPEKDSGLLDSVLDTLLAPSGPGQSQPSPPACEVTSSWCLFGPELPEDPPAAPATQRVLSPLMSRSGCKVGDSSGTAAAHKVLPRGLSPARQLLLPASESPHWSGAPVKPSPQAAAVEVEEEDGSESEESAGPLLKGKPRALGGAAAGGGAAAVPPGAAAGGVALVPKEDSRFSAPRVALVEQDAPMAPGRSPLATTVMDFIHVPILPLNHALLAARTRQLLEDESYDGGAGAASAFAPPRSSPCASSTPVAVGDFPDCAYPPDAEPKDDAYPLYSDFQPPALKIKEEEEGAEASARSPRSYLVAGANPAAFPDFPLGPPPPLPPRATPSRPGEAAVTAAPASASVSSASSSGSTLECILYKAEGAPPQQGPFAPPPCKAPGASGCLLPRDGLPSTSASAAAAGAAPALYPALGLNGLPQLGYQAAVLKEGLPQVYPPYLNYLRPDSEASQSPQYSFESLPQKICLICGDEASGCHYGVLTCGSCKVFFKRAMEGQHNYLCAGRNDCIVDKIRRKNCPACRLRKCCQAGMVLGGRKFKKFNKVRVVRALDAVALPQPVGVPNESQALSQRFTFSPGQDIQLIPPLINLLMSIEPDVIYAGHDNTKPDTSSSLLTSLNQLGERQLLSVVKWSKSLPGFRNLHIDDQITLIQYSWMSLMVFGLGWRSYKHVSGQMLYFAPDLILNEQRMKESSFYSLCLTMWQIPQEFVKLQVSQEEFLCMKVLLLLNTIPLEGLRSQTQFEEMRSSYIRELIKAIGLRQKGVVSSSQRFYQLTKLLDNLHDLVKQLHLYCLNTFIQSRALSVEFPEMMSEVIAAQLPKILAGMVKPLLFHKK
Procedure, shortened: (§2)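 Human steroid receptor (PR, MR, AR, ERα) binding measured by radioligand displacement, with IC50s determined in duplicate. Values without a range come from a single experiment, and values with a range are geometric means of repeat experiments.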

[3] = molecular target: T3, Mineralocorticoid receptor (Homo sapiens, UniProt P08235); experiment: Displacement of [3H]aldosterone from human Mineralocorticoid receptor; procedure, shortened: as §2
T3 sequence (P08235 whole entry): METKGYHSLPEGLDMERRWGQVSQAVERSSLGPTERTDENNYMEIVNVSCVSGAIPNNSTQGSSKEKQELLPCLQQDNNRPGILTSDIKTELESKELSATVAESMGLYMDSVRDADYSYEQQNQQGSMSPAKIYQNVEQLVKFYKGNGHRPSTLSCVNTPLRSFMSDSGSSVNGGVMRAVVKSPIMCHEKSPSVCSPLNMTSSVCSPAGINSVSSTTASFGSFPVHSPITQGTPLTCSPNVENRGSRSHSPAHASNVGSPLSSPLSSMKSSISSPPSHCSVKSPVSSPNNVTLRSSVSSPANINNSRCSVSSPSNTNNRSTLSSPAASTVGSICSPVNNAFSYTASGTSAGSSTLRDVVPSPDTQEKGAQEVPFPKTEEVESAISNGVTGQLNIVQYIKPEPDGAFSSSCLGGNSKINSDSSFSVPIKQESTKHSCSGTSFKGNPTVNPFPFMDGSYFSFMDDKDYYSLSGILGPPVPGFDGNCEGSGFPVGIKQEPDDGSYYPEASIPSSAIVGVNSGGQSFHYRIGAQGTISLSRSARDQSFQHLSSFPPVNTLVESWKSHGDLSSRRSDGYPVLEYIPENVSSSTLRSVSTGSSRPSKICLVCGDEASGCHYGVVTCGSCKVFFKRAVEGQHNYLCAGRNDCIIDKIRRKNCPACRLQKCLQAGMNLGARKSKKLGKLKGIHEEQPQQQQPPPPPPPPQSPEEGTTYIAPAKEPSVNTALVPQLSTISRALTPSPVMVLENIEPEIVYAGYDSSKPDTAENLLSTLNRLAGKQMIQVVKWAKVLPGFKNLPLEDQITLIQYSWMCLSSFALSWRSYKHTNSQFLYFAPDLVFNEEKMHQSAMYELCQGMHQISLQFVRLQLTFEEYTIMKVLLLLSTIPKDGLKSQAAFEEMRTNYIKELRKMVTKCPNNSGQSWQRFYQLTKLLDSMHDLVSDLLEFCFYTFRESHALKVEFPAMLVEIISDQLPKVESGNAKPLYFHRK

[4] = molecular target: T1, Glucocorticoid receptor
[5] = molecular target: T1, Glucocorticoid receptor; experiment: Displacement of [3H]dexamethasone from human Glucocorticoid receptor (GR); Value ranges from 3-4 nM; procedure, shortened: as §1
[6] = molecular target: T1, Glucocorticoid receptor; experiment: Displacement of [3H]dexamethasone from human Glucocorticoid receptor (GR); Value ranges from 70-92 nM
[7] = molecular target: T1, Glucocorticoid receptor; experiment: Displacement of [3H]dexamethasone from human Glucocorticoid receptor (GR); […]

Row | IC50 [1] [µM] | IC50 [2] [µM] | IC50 [3] [µM] | IC50 [5] [µM] | IC50 [6] [µM] | IC50 [7] [µM] | Structure (SMILES) | IC50 [4] [µM]
1 | 0.007 | 0.673 | 0.651 | – | – | – | COc1cccc2c1-c1ccc(NS(C)(=O)=O)cc1C(c1ccc(C)cc1)O2 (stereo not given) | –
2 | – | 0.476 | 0.683 | 0.003 | – | – | COc1cccc2c1-c1ccc(NS(C)(=O)=O)cc1C(c1cccc(F)c1)O2 (stereo not given) | –
3 | – | 6.9 | 0.893 | – | 0.081 | – | CCOc1cccc2c1-c1ccc(NS(C)(=O)=O)cc1C(c1ccccc1)O2 (stereo not given) | –
4 | – | 1.16 | 2.48 | – | – | 0.029 | COc1cccc2c1-c1ccc(NS(C)(=O)=O)cc1C(c1ccc(F)cc1)O2 (stereo not given) | –

Row | Structure (SMILES) | IC50 [1] [µM] | IC50 [2] [µM] | IC50 [3] [µM] | IC50 [5] [µM] | IC50 [6] [µM] | IC50 [7] [µM] | IC50 [4] [µM]
5 | COc1cccc2c1-c1ccc(NS(C)(=O)=O)cc1C(c1cccs1)O2 (stereo not given) | – | 0.45 | 2.25 | – | – | – | 0.007
